Measurements: ChEMBL document CHEMBL1165950, “Design and synthesis of new potent anticancer pyrazoles with high FLT3 kinase inhibitory selectivity” (Bioorg Med Chem, 2010)

Columns and labels:
Type in all cases: functional
COLO 205 = test: Cytotoxicity against human COLO205 cells assessed as cell growth at 1 uM after 48 hrs by sulforhodamine B assay; details: COLO 205, 48 h, read-out: Activity
How it was run: (§1)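 NCI-60 five-dose screen. Cells were grown in RPMI 1640 with 5% FBS and 2 mM L-glutamine, plated at 5000–40,000 cells/well and preincubated for 24 h. Time-zero plates were TCA-fixed. DMSO-solubilized drug was added at five concentrations (10-fold or ½-log serial dilutions) for 48 h at 37 °C, 5% CO2. Cells were TCA-fixed, stained with 0.4% SRB and read at 515 nm. Percent growth used time-zero, control and test absorbances.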

U-251 = test: Cytotoxicity against human U251 cells assessed as cell growth at 10 uM; details: read-out: Activity
How it was run: (§2)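 NCI-60 screen: cells grown in RPMI 1640 with 5% FBS and 2 mM L-glutamine, plated at 5000–40,000 cells/well according to doubling time, and preincubated 24 h at 37 °C, 5% CO2. The single 10 µM dose (DMSO stock) was added, then incubated 48 h. Cells were TCA-fixed and stained with 0.4% SRB, read at 515 nm, and growth % calculated against time-zero and control plates.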

LOX IMVI = test: Cytotoxicity against human LOXIMVI cells assessed as cell growth at 100 nM after 48 hrs by sulforhodamine B assay; details: read-out: Activity
M14 = test: Cytotoxicity against human M14 cells assessed as cell growth at 10 uM; details: read-out: Activity; how it was run: as §2
SN12C [1] = test: Cytotoxicity against human SN12C cells assessed as cell growth at 0.001 uM after 48 hrs by sulforhodamine B assay; details: read-out: Activity
EKVX [2] = test: Cytotoxicity against human EKVX cells assessed as cell growth at 100 nM after 48 hrs by sulforhodamine B assay; details: read-out: Activity
DU-145 [3] = test: Cytotoxicity against human DU145 cells assessed as cell growth at 100 nM after 48 hrs by sulforhodamine B assay; details: DU-145, 48 h, read-out: Activity
HOP-92 = test: Cytotoxicity against human HOP92 cells assessed as cell growth at 0.01 uM after 48 hrs by sulforhodamine B assay; details: HOP-92, 48 h, read-out: Activity
[4] = Cytotoxicity against human RPMI8266 cells assessed as cell growth at 100 nM after 48 hrs by sulforhodamine B assay; details: read-out: Activity
SK-MEL-5 = test: Cytotoxicity against human SK-MEL-5 cells assessed as cell growth at 10 uM after 48 hrs by sulforhodamine B assay; details: SK-MEL-5, 48 h, read-out: Activity
TK-10 = test: Cytotoxicity against human TK10 cells assessed as cell growth at 0.001 uM after 48 hrs by sulforhodamine B assay; details: TK-10, 48 h, read-out: Activity
SK-MEL-2 = test: Cytotoxicity against human SK-MEL-2 cells assessed as cell growth at 10 uM; details: read-out: Activity; how it was run: as §2
SF-539 = test: Cytotoxicity against human SF539 cells assessed as cell growth at 100 nM after 48 hrs by sulforhodamine B assay; details: SF-539, 48 h, read-out: Activity
NCI-H522 = test: Cytotoxicity against human NCI-H522 cells assessed as cell growth at 0.001 uM after 48 hrs by sulforhodamine B assay; details: NCI-H522, 48 h, read-out: Activity
SF-268 = test: Cytotoxicity against human SF268 cells assessed as cell growth at 1 uM after 48 hrs by sulforhodamine B assay; details: SF-268, 48 h, read-out: Activity
OVCAR-4 [5] = test: Cytotoxicity against human OVCAR4 cells assessed as cell growth at 0.001 uM after 48 hrs by sulforhodamine B assay; details: OVCAR-4, 48 h, read-out: Activity
DU-145 [6] = test: Cytotoxicity against human DU145 cells assessed as cell growth at 1 uM after 48 hrs by sulforhodamine B assay; details: DU-145, 48 h, read-out: Activity
KM12 = test: Cytotoxicity against human KM12 cells assessed as cell growth at 1 uM after 48 hrs by sulforhodamine B assay; details: KM12, 48 h, read-out: Activity
OVCAR-4 [7] = test: Cytotoxicity against human OVCAR4 cells assessed as cell growth at 100 nM after 48 hrs by sulforhodamine B assay; details: OVCAR-4, 48 h, read-out: Activity
MDA-MB-468 = test: Cytotoxicity against human MDA-MB-468 cells assessed as cell growth at 10 uM; details: read-out: Activity; how it was run: as §2
786-0 [8] = test: Cytotoxicity against human 786-0 cells assessed as cell growth at 100 nM after 48 hrs by sulforhodamine B assay; details: 786-0, 48 h, read-out: Activity; how it was run: as §1
CAKI-1 [9] = test: Cytotoxicity against human Caki1 cells assessed as cell growth at 0.001 uM after 48 hrs by sulforhodamine B assay; details: CAKI-1, 48 h, read-out: Activity
HCC 2998 = test: Cytotoxicity against human HCC2998 cells assessed as cell growth at 0.001 uM after 48 hrs by sulforhodamine B assay; details: HCC 2998, 48 h, read-out: Activity
[10] = Cytotoxicity against human RPMI8266 cells assessed as cell growth at 0.01 uM after 48 hrs by sulforhodamine B assay; details: read-out: Activity
MDA-MB-231 = test: Growth inhibition of human MDA-MB-231 cells after 48 hrs by sulforhodamine B assay; details: MDA-MB-231, 48 h
How it was run: (§3)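 NCI 60-cell screen, five-dose mode. Cells grown in RPMI 1640 with 5% FBS and 2 mM L-glutamine and plated at 5000-40,000 cells/well according to doubling time. After 24 h preincubation, a Tz plate was TCA-fixed. Five concentrations (10-fold or 1/2 log dilutions) were applied for 48 h at 37 °C. SRB staining read at 515 nm. IC50 taken from [(Ti-Tz)/(C-Tz)]×100 = 50.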

CAKI-1 [11] = test: Cytotoxicity against human Caki1 cells assessed as cell growth at 0.01 uM after 48 hrs by sulforhodamine B assay; details: CAKI-1, 48 h, read-out: Activity
SN12C [12] = test: Cytotoxicity against human SN12C cells assessed as cell growth at 10 uM after 48 hrs by sulforhodamine B assay; details: read-out: Activity
786-0 [13] = test: Cytotoxicity against human 786-0 cells assessed as cell growth at 0.001 uM after 48 hrs by sulforhodamine B assay; details: 786-0, 48 h, read-out: Activity; how it was run: as §1
OVCAR-3 [14] = test: Cytotoxicity against human OVCAR-3 cells assessed as cell growth at 0.001 uM after 48 hrs by sulforhodamine B assay; details: OVCAR-3, 48 h, read-out: Activity
UACC-62 = test: Cytotoxicity against human UACC62 cells assessed as cell growth at 10 uM; details: read-out: Activity; how it was run: as §2
EKVX [15] = test: Growth inhibition of human EKVX cells after 48 hrs by sulforhodamine B assay; details: for CC50: read-out: LC50 (the source's name)
How it was run: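 NCI five-dose SRB assay in RPMI 1640 with 5% FBS and 2 mM L-glutamine. Cells were preincubated 24 h, then exposed 48 h at 37 °C to five concentrations (10-fold or half-log serial dilutions from DMSO stocks). TCA fixation, SRB staining, and absorbance at 515 nm followed. IC50 was taken where [(Ti−Tz)/(C−Tz)]×100 = 50, with Tz as time-zero cell density.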

OVCAR-3 [16] = test: Growth inhibition of human OVCAR-3 cells after 48 hrs by sulforhodamine B assay; details: OVCAR-3, 48 h; for CC50: read-out: LC50 (the source's name); how it was run: as §3

Structure (SMILES) | growth at 1 µM (COLO 205) [%] | growth at 10 µM (U-251) [%] | growth at 0.1 µM (LOX IMVI) [%] | growth at 10 µM (M14) [%] | growth at 0.001 µM (SN12C [1]) [%] | growth at 0.1 µM (EKVX [2]) [%] | growth at 0.1 µM (DU-145 [3]) [%] | growth at 0.01 µM (HOP-92) [%] | growth at 0.1 µM [4] [%] | growth at 10 µM (SK-MEL-5) [%] | growth at 0.001 µM (TK-10) [%] | growth at 10 µM (SK-MEL-2) [%] | growth at 0.1 µM (SF-539) [%] | growth at 0.001 µM (NCI-H522) [%] | growth at 1 µM (SF-268) [%] | growth at 0.001 µM (OVCAR-4 [5]) [%] | growth at 1 µM (DU-145 [6]) [%] | growth at 1 µM (KM12) [%] | growth at 0.1 µM (OVCAR-4 [7]) [%] | growth at 10 µM (MDA-MB-468) [%] | other results
COc1cc(C)cc(-c2nn(CC#N)cc2-c2ccnc(-c3ccc(N(C)C)cc3)c2)c1 | -74 | -9.99 | 39 | -10 | 100 | 43 | 2 | 93 | 57 | -66 | 109 | 40.8 | -31 | 77 | -2 | 106 | -40 | -37 | 33 | -48.4 | growth at 0.1 µM (786-0 [8]): 22%; growth at 0.001 µM (CAKI-1 [9]): 102%; growth at 0.001 µM (HCC 2998): 106%; growth at 0.01 µM [10]: 110%; GI50 (MDA-MB-231): 1.09 µM; LC50 (MDA-MB-231): > 100 µM; growth at 0.01 µM (CAKI-1 [11]): 92%; growth at 10 µM (SN12C [12]): -8%; growth at 0.001 µM (786-0 [13]): 101%; growth at 0.001 µM (OVCAR-3 [14]): 106%; growth at 10 µM (UACC-62): 19.1%; GI50 (EKVX [15]): 0.696 µM; TGI (EKVX [15]): > 10 µM; CC50 (EKVX [15]): > 100 µM; GI50 (OVCAR-3 [16]): 0.204 µM; TGI (OVCAR-3 [16]): 0.448 µM
Cc1cc(O)cc(-c2nn(CC#N)cc2-c2ccnc(-c3ccc(N(C)C)cc3)c2)c1 | -59 | 17.1 | 101 | 6.66 | 97 | 81 | 94 | 85 | 96 | -93 | 105 | 43.2 | 91 | 87 | 17 | 104 | -7 | -9 | 101 | -13.9 | growth at 0.1 µM (786-0 [8]): 91%; growth at 0.001 µM (CAKI-1 [9]): 103%; growth at 0.001 µM (HCC 2998): 91%; growth at 0.01 µM [10]: 99%; GI50 (MDA-MB-231): 2.94 µM; LC50 (MDA-MB-231): > 100 µM; TGI (MDA-MB-231): 22.6 µM; growth at 0.01 µM (CAKI-1 [11]): 102%; growth at 10 µM (SN12C [12]): -29%; growth at 0.001 µM (786-0 [13]): 102%; growth at 0.001 µM (OVCAR-3 [14]): 105%; growth at 10 µM (UACC-62): 25.1%; GI50 (EKVX [15]): 3.92 µM; TGI (EKVX [15]): 92.8 µM; CC50 (EKVX [15]): > 100 µM; GI50 (OVCAR-3 [16]): 1.91 µM; TGI (OVCAR-3 [16]): 4.78 µM; CC50 (OVCAR-3 [16]): 21.2 µM
COc1cc(C)cc(-c2nn(CC#N)cc2-c2ccc(-c3cccc(C(C)=O)c3)nc2)c1 | -55 | 11.8 | 82 | 6.52 | 92 | 89 | 87 | 80 | 96 | -75 | 99 | 35.4 | 78 | 85 | 23 | 99 | -38 | 4 | 92 | -30.5 | growth at 0.1 µM (786-0 [8]): 92%; growth at 0.001 µM (CAKI-1 [9]): 101%; growth at 0.001 µM (HCC 2998): 87%; growth at 0.01 µM [10]: 93%; GI50 (MDA-MB-231): 3.04 µM; LC50 (MDA-MB-231): > 100 µM; TGI (MDA-MB-231): > 100 µM; growth at 0.01 µM (CAKI-1 [11]): 96%; growth at 10 µM (SN12C [12]): 18%; growth at 0.001 µM (786-0 [13]): 97%; growth at 0.001 µM (OVCAR-3 [14]): 102%; growth at 10 µM (UACC-62): 27.2%; GI50 (EKVX [15]): 3.98 µM; TGI (EKVX [15]): 50.7 µM; CC50 (EKVX [15]): > 100 µM; GI50 (OVCAR-3 [16]): 1.34 µM; TGI (OVCAR-3 [16]): 3.3 µM; CC50 (OVCAR-3 [16]): 8.13 µM
